ChEMBL document CHEMBL5038571, “Design and Synthesis of EZH2-Based PROTACs to Degrade the PRC2 Complex for Targeting the Noncatalytic Activity of EZH2” (J Med Chem, 2021)
Values belong to the compound of their own block, whether it stands above or below them. Active and inactive are the calls of the source. No cut-off for these calls is given here.

Columns and labels:
[1] = molecular target: T1, Protein cereblon/Histone-lysine N-methyltransferase EZH2 (Homo sapiens) (UniProt Q15910+Q96SW2); assay: PROTAC activity at CRBN E3 ligase/EZH2 in PRC2 complex in human WSUDLCL2 cells assessed as reduction in EZH2 level at 2.5 uM measured after 48 hrs by Western blot analysis; assay type: cell-based
How it was run: (§1)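 WSU-DLCL-2 cells exposed 48 h to PROTAC or control analogues at 2.5 μM, with thalidomide and EPZ6438 at 10 μM; PRC2 subunit levels then read by western blot.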

[2] = molecular target: T1, Protein cereblon/Histone-lysine N-methyltransferase EZH2 (Homo sapiens); assay: PROTAC activity at CRBN E3 ligase/EZH2 in PRC2 complex in human WSUDLCL2 cells assessed as reduction in RbAp48 level at 2.5 uM measured after 48 hrs by Western blot analysis; assay type: cell-based; how it was run: as §1
A549 [3] = assay: Antiproliferative activity against EZH2-knockdown human A549 cells assessed as inhibition of cell growth at 10 uM treated for 9 days by optical microscopic analysis; assay type: functional, cell-based; conditions: time 9.0 day
How it was run: (§2)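 Cells seeded at 5 × 10³ per well, grown 24 h, then exposed to compound at 10 μM for 9 days with medium refreshed. Cells were photographed and counted on days 1, 3, 5, 7 and 9. For lines 1-2, EZH2-targeting or control shRNA was induced in the cells. Mean SD of three independent experiments; t-test against control.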

[4] = molecular target: Histone-lysine N-methyltransferase EZH2 (Homo sapiens, UniProt Q15910); assay type: cell-based, Sf9
[5] = molecular target: T1, Protein cereblon/Histone-lysine N-methyltransferase EZH2 (Homo sapiens); assay: PROTAC activity at CRBN E3 ligase/EZH2 in PRC2 complex in human WSUDLCL2 cells assessed as reduction in SUZ12 level at 2.5 uM measured after 48 hrs by Western blot analysis; assay type: cell-based; how it was run: as §1
NCI-H1299 [6] = assay: Antiproliferative activity against EZH2-knockdown human NCI-H1299 cells assessed as inhibition of cell growth at 10 uM treated for 9 days by optical microscopic analysis; assay type: functional, cell-based; conditions: time 9.0 day; how it was run: as §2
[7] = molecular target: T1, Protein cereblon/Histone-lysine N-methyltransferase EZH2 (Homo sapiens); assay: PROTAC activity at CRBN E3 ligase/EZH2 in PRC2 complex in human WSUDLCL2 cells assessed as reduction in EED level at 2.5 uM measured after 48 hrs by Western blot analysis; assay type: cell-based; how it was run: as §1
[8] = molecular target: T1, Protein cereblon/Histone-lysine N-methyltransferase EZH2 (Homo sapiens); assay: PROTAC activity at CRBN E3 ligase/EZH2 in PRC2 complex in human WSUDLCL2 cells assessed as reduction in H3K27me3 level at 1 uM incubated for 48 hrs by Western blot analysis; assay type: cell-based
How it was run: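 WSU-DLCL-2 cells treated 48 h (1 μM for the single-concentration screen), lysed; SDS-PAGE, nitrocellulose transfer, 5% milk block, primary antibody 4 °C overnight, chemiluminescence. Bands quantified by densitometry, normalized to GAPDH, expressed relative to DMSO-treated cells; mean ± SD of three independent experiments, t-test.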

A549 [9] = assay: Downregulation of […] mRNA expression in human A549 cells at 10 uM incubated for 48 hrs by qRT-PCR analysis; assay type: functional, cell-based
How it was run: (§3)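 Cells treated 48 h. Total RNA extracted with Trizol, reverse-transcribed, and SYBR RT-qPCR run: 95 °C 30 s, then 40 cycles of 95 °C 6 s and 60 °C 20 s. mRNA normalized to the DMSO-treated group. Mean SD of three independent experiments, t-test versus DMSO.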

NCI-H1299 [10] = assay: Downregulation of CHEK1 mRNA expression in human NCI-H1299 cells at 10 uM incubated for 48 hrs by qRT-PCR analysis; assay type: functional, cell-based; how it was run: as §3
A549 [11] = assay: Downregulation of CHEK1 mRNA expression in human A549 cells at 10 uM incubated for 48 hrs by qRT-PCR analysis; assay type: functional, cell-based; how it was run: as §3
NCI-H1299 [12] = assay: Downregulation of TACC3 mRNA expression in human NCI-H1299 cells at 10 uM incubated for 48 hrs by qRT-PCR analysis; assay type: functional, cell-based; how it was run: as §3
A549 [13] = assay: Antiproliferative activity against human A549 cells harboring SWI/SNF mutant assessed as inhibition of cell growth at 10 uM treated for 9 days by optical microscopic analysis; assay type: functional, cell-based; conditions: time 9.0 day; how it was run: as §2
A549 [14] = assay: Downregulation of CEP76 mRNA expression in human A549 cells at 10 uM incubated for 48 hrs by qRT-PCR analysis; assay type: functional, cell-based; how it was run: as §3
MDA-MB-468 [15] = assay: Downregulation of CHEK1 mRNA expression in human MDA-MB-468 cells at 10 uM incubated for 48 hrs by qRT-PCR analysis; assay type: functional, cell-based; how it was run: as §3
NCI-H1299 [16] = assay: Antiproliferative activity against human NCI-H1299 cells harboring SWI/SNF mutant assessed as inhibition of cell growth at 10 uM treated for 9 days by optical microscopic analysis; assay type: functional, cell-based; conditions: time 9.0 day; how it was run: as §2
MDA-MB-468 [17] = assay: Downregulation of CENPK mRNA expression in human MDA-MB-468 cells at 10 uM incubated for 48 hrs by qRT-PCR analysis; assay type: functional, cell-based; how it was run: as §3
A549 [18] = assay: Downregulation of CENPK mRNA expression in human A549 cells at 10 uM incubated for 48 hrs by qRT-PCR analysis; assay type: functional, cell-based; how it was run: as §3
MDA-MB-468 [19] = assay: Downregulation of ARL6IP mRNA expression in human MDA-MB-468 cells at 10 uM incubated for 48 hrs by qRT-PCR analysis; assay type: functional, cell-based; how it was run: as §3
NCI-H1299 [20] = assay: Downregulation of […] mRNA expression in human NCI-H1299 cells at 10 uM incubated for 48 hrs by qRT-PCR analysis; assay type: functional, cell-based; how it was run: as §3
A549 [21] = assay: Downregulation of ARL6IP mRNA expression in human A549 cells at 10 uM incubated for 48 hrs by qRT-PCR analysis; assay type: functional, cell-based; how it was run: as §3
NCI-H1299 [22] = assay: Downregulation of ARL6IP mRNA expression in human NCI-H1299 cells at 10 uM incubated for 48 hrs by qRT-PCR analysis; assay type: functional, cell-based; how it was run: as §3
MDA-MB-468 [23] = assay: Downregulation of CEP76 mRNA expression in human MDA-MB-468 cells at 10 uM incubated for 48 hrs by qRT-PCR analysis; assay type: functional, cell-based; how it was run: as §3
MDA-MB-468 [24] = assay: Downregulation of […] mRNA expression in human MDA-MB-468 cells at 10 uM incubated for 48 hrs by qRT-PCR analysis; assay type: functional, cell-based; how it was run: as §3
A549 [25] = assay: Downregulation of TACC3 mRNA expression in human A549 cells at 10 uM incubated for 48 hrs by qRT-PCR analysis; assay type: functional, cell-based; how it was run: as §3
NCI-H1299 [26] = assay: Downregulation of CENPK mRNA expression in human NCI-H1299 cells at 10 uM incubated for 48 hrs by qRT-PCR analysis; assay type: functional, cell-based; how it was run: as §3
WSUDLCL2 = assay: Antiproliferative activity against human WSUDLCL2 cells harboring EZH2-Y641F mutant assessed as inhibition of cell growth at 10 uM incubated for 9 days by optical microscopic analysis; assay type: functional, cell-based; conditions: time 9.0 day
How it was run: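 WSU-DLCL-2 cells seeded at 5 × 10³ per well, incubated 24 h, then exposed to 10 μM compound for 9 days with medium refreshed. Cells photographed and counted on days 1, 3, 5, 7 and 9. Mean SD of three independent experiments, t-test versus DMSO.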

MDA-MB-468 [27] = assay: Downregulation of TACC3 mRNA expression in human MDA-MB-468 cells at 10 uM incubated for 48 hrs by qRT-PCR analysis; assay type: functional, cell-based; how it was run: as §3
NCI-H1299 [28] = assay: Downregulation of CEP76 mRNA expression in human NCI-H1299 cells at 10 uM incubated for 48 hrs by qRT-PCR analysis; assay type: functional, cell-based; how it was run: as §3

T1 sequence (Q15910 whole entry, looked up): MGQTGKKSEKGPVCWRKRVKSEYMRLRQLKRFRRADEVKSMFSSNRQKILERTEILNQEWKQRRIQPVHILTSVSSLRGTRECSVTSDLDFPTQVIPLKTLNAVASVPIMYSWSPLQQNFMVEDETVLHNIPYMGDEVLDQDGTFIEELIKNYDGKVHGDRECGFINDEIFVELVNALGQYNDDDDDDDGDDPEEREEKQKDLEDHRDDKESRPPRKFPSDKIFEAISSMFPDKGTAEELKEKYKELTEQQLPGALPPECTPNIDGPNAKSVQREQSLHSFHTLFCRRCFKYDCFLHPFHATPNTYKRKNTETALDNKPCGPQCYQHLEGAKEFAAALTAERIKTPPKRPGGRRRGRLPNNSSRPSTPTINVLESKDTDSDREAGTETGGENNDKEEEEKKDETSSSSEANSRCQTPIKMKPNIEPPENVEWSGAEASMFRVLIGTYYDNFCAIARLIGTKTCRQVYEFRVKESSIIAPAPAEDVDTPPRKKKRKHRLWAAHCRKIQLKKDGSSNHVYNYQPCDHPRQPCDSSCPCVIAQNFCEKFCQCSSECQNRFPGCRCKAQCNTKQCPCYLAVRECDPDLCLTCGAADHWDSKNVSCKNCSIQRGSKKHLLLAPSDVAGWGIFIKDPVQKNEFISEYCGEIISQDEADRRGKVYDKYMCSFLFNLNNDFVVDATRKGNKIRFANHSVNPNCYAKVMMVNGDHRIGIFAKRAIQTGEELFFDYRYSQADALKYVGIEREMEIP
T1 sequence (Q96SW2 whole entry, looked up): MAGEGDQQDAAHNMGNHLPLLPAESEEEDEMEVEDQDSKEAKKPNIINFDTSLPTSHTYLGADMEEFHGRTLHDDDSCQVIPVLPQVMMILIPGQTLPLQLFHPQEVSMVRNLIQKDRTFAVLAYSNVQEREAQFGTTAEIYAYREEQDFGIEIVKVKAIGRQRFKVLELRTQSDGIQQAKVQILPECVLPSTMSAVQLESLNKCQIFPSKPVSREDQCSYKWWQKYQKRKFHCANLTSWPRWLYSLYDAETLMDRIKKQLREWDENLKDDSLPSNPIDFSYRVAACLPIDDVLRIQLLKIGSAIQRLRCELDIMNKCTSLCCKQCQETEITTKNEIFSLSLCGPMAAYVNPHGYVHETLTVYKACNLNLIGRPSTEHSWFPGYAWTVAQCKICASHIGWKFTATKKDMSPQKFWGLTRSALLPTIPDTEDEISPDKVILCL
Chain of Histone-lysine N-methyltransferase EZH2 (Q15910 whole entry): as the sequence (Q15910 whole entry, looked up) above

- Activity [1]: inactive
- Activity [2]: inactive
- IC50 [4]: 1.93 nM
- Activity [5]: inactive
- Activity [7]: inactive
Compound: CCN(c1cc(-c2ccc(CN3CCN(CCCCCCCOc4cccc5c4C(=O)N(C4CCC(=O)N(C)C4=O)C5=O)CC3)cc2)cc(C(=O)NCc2c(C)cc(C)[nH]c2=O)c1C)C1CCOCC1 (stereo not drawn)
- Activity (A549 [3]): inactive
- Activity (NCI-H1299 [6]): inactive

- IC50 [4]: 4.5 nM
Compound: CCN(c1cc(-c2ccc(CN3CCN(CCCCCOc4cccc5c4C(=O)N(C4CCC(=O)NC4=O)C5=O)CC3)cc2)cc(C(=O)NCc2c(C)cc(C)[nH]c2=O)c1C)C1CCOCC1 (stereo not drawn)

- IC50 [4]: 6.3 nM
Compound: CC[C@H](C)n1cc(C)c2c(C(=O)NCc3c(C)cc(C)[nH]c3=O)cc(-c3ccc(N4CCN(CCCCCCCOc5cccc6c5C(=O)N(C5CCC(=O)NC5=O)C6=O)CC4)nc3)cc21 (stereo partly drawn)

- IC50 [4]: 4 nM
Compound: CC[C@H](C)n1cc(C)c2c(C(=O)NCc3c(C)cc(C)[nH]c3=O)cc(-c3ccc(N4CCN(CCCCCCOc5cccc6c5C(=O)N(C5CCC(=O)NC5=O)C6=O)CC4)nc3)cc21 (stereo partly drawn)

- IC50 [4]: 3.7 nM
- Activity [8]: Active
Compound: CCN(c1cc(-c2ccc(CN3CCN(CCCCOc4cccc5c4C(=O)N(C4CCC(=O)NC4=O)C5=O)CC3)cc2)cc(C(=O)NCc2c(C)cc(C)[nH]c2=O)c1C)C1CCOCC1 (stereo not drawn)

- IC50 [4]: 17 nM
- Activity [8]: Active
Compound: CCN(c1cc(-c2ccc(CN3CCN(CCCCCCCCCCOc4cccc5c4C(=O)N(C4CCC(=O)NC4=O)C5=O)CC3)cc2)cc(C(=O)NCc2c(C)cc(C)[nH]c2=O)c1C)C1CCOCC1 (stereo not drawn)

Compound: CCN(c1cc(-c2ccc(CN3CCOCC3)cc2)cc(C(=O)NCc2c(C)cc(C)[nH]c2=O)c1C)C1CCOCC1
- Activity (A549 [9]): inactive
- Activity (NCI-H1299 [10]): inactive
- Activity (A549 [11]): inactive
- Activity (NCI-H1299 [12]): inactive
- Activity (A549 [13]): inactive
- Activity (A549 [14]): inactive
- Activity (MDA-MB-468 [15]): inactive
- Activity (NCI-H1299 [16]): inactive
- Activity (MDA-MB-468 [17]): inactive
- Activity (A549 [18]): inactive
- Activity (MDA-MB-468 [19]): inactive
- Activity (NCI-H1299 [20]): inactive
- Activity (A549 [21]): inactive
- Activity (NCI-H1299 [22]): inactive
- Activity (MDA-MB-468 [23]): inactive
- Activity (MDA-MB-468 [24]): inactive
- Activity (A549 [25]): inactive
- Activity (NCI-H1299 [26]): inactive
- Activity (WSUDLCL2): Active
- Activity (MDA-MB-468 [27]): inactive
- Activity (NCI-H1299 [28]): inactive

- IC50 [4]: 30 nM
- Activity [8]: Active
Compound: CCN(c1cc(-c2ccc(CN3CCN(CCCCCCCCCCCOc4cccc5c4C(=O)N(C4CCC(=O)NC4=O)C5=O)CC3)cc2)cc(C(=O)NCc2c(C)cc(C)[nH]c2=O)c1C)C1CCOCC1 (stereo not drawn)

- IC50 [4]: 5.8 nM
Compound: CC[C@H](C)n1cc(C)c2c(C(=O)NCc3c(C)cc(C)[nH]c3=O)cc(-c3ccc(N4CCN(CCCCCOc5cccc6c5C(=O)N(C5CCC(=O)NC5=O)C6=O)CC4)nc3)cc21 (stereo partly drawn)
